Assay results reported in ChEMBL document CHEMBL3045504, “Activity of 1,4-benzoquinones against formosan subterranean termites (Coptotermes formosanus)” (2008).

Legend:
Format in all cases: functional
[1] = system: Coptotermes formosanus; experiment: Termiticidal activity against Coptotermes formosanus placed on 1 % wt/wt compound treated filter paper assessed as termite mortality measured 3 days post compound exposure
[2] = system: Coptotermes formosanus; experiment: Antifeedant activity against Coptotermes formosanus placed on 1 % wt/wt compound treated filter paper assessed as filter paper consumption measured 21 days post compound exposure (reference value: 42.4 +/- 4.3 mg)
[3] = system: Coptotermes formosanus; experiment: Termiticidal activity against Coptotermes formosanus placed on 1 % wt/wt compound treated filter paper assessed as termite mortality measured 11 days post compound exposure
[4] = system: Coptotermes formosanus; experiment: Termiticidal activity against Coptotermes formosanus placed on 1 % wt/wt compound treated filter paper assessed as termite mortality measured 21 days post compound exposure
[5] = system: Coptotermes formosanus; experiment: Antifeedant activity against Coptotermes formosanus placed on 1 % wt/wt compound treated filter paper assessed as filter paper consumption measured 21 days post compound exposure (reference value: 15.9 +/- 10.4 mg)
[6] = system: Coptotermes formosanus; experiment: Antifeedant activity against Coptotermes formosanus placed on 1 % wt/wt compound treated filter paper assessed as filter paper consumption measured 21 days post compound exposure (reference value: 44 +/- 1.1 mg)
[7] = system: Coptotermes formosanus; experiment: Termiticidal activity against Coptotermes formosanus placed on 0.5 % wt/wt compound treated filter paper assessed as termite mortality measured 11 days post compound exposure
How it was run: (§1)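 Treated filter paper disks moistened with 100 µL water; 20 C. formosanus workers (third instar or greater) plus 1 soldier per dish from field colonies kept on spruce, ca. 100% RH, 26.6 °C. Daily mortality scored for 3 weeks; cumulative percent mortality from four replicates, each a different colony; water-only controls; ANOVA, protected Fisher LSD (P < 0.05) after arcsine square-root transform.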

[8] = system: Coptotermes formosanus; experiment: Termiticidal activity against Coptotermes formosanus placed on 0.5 % wt/wt compound treated filter paper assessed as termite mortality measured 21 days post compound exposure; how it was run: as §1
[9] = system: Coptotermes formosanus; experiment: Antifeedant activity against Coptotermes formosanus placed on 0.5 % wt/wt compound treated filter paper assessed as filter paper consumption measured 21 days post compound exposure (reference value: 23.6 +/- 13.6 mg)
[10] = system: Coptotermes formosanus; experiment: Termiticidal activity against Coptotermes formosanus placed on 0.5 % wt/wt compound treated filter paper assessed as termite mortality measured 3 days post compound exposure; how it was run: as §1
[11] = system: Coptotermes formosanus; experiment: Antifeedant activity against Coptotermes formosanus placed on 1 % wt/wt compound treated filter paper assessed as filter paper consumption measured 21 days post compound exposure (reference value: 85 +/- 15.1 mg)

| SMILES | mortality [1] | Activity [2] | mortality [3] | mortality [4] | Activity [5] | Activity [6] | mortality [7] | mortality [8] | Activity [9] | mortality [10] | Activity [11] |
| --- | --- | --- | --- | --- | --- | --- | --- | --- | --- | --- | --- |
| COC1=CC(=O)C(C[P+](c2ccccc2)(c2ccccc2)c2ccccc2)=CC1=O.[Cl-] | 13.3% | 5.3 mg | 60% | 98.3% |  |  |  |  |  |  |  |
| CCCCCCCCCCCCCC1=C(O)C(=O)C=C(O)C1=O [Rapanone] | 5% |  | 76.7% | 81.7% | 0.3 mg |  |  |  |  |  |  |
| COC1=CC(=O)C(c2ccccc2)=CC1=O | 3.3% | 35.8 mg | 6.7% | 31.7% |  |  |  |  |  |  |  |
| Cc1ccc(NC2=C(Cl)C(=O)C(Nc3ccc(C)cc3)=C(Cl)C2=O)cc1 | 6.3% |  | 52.5% | 88.8% |  | 19.1 mg |  |  |  |  |  |
| CNC1=C(Cl)C(=O)C(NC)=C(Cl)C1=O | 8.8% |  | 90% | 100% |  | 7.8 mg |  |  |  |  |  |
| O=C1C(Cl)=C(Nc2ccccc2)C(=O)C(Cl)=C1Nc1ccccc1 | 0% |  | 40% | 60% |  | 36.3 mg |  |  |  |  |  |
| CC1=C(Br)C(=O)C(Br)=C(Cl)C1=O |  |  |  |  |  |  | 22.5% | 31.3% | 26.1 mg | 2.5% |  |
| CC(C)(C)C1=CC(=O)C=CC1=O | 13.3% |  | 18.3% | 28.3% |  |  |  |  |  |  | 60.4 mg |
| O=C1C(Cl)=C(Nc2cccc([N+](=O)[O-])c2)C(=O)C(Cl)=C1Nc1cccc([N+](=O)[O-])c1 | 0% |  | 75% | 90% |  | 18.3 mg |  |  |  |  |  |
| CCCCCCCCCCC1=C(C)C(=O)C(OC)=C(OC)C1=O [DECYLUBIQUINONE] | 13.3% | 19.3 mg | 75% | 100% |  |  |  |  |  |  |  |
| COC1=CC(=O)C(OC)=CC1=O | 3.3% |  | 6.7% | 8.3% |  |  |  |  |  |  | 107 mg |
| CC1=CC(=O)C=CC1=O [Cresoquinone] | 1.7% |  | 11.7% | 20% |  |  |  |  |  |  | 22.5 mg |
| COC1=C(OC)C(=O)C(C)=CC1=O [Ubiquinone Qo] | 75% | 7.2 mg | 81.7% | 90% |  |  |  |  |  |  |  |
| COC1=C(OC)C(=O)C(C/C=C(\C)CC/C=C(\C)CC/C=C(\C)CCC=C(C)C)=C(C)C1=O [Coenzyme Q4] | 1.7% |  | 11.7% | 15% |  |  |  |  |  |  | 74.6 mg |
| COC1=C(OC)C(=O)C(C/C=C(\C)CCC=C(C)C)=C(C)C1=O [Coenzyme Q2] | 0% |  | 15% | 25% |  |  |  |  |  |  | 56.1 mg |
| COC1=C(Cl)C(=O)C(Cl)=C(OC)C1=O | 0% |  | 0% | 2.5% |  | 37.8 mg |  |  |  |  |  |

| SMILES | mortality [1] | Activity [2] | mortality [3] | mortality [4] | Activity [5] | Activity [6] | mortality [7] | mortality [8] | Activity [9] | mortality [10] | Activity [11] |
| --- | --- | --- | --- | --- | --- | --- | --- | --- | --- | --- | --- |
| COC1=C(OC)C(=O)C(C/C=C(\C)CC/C=C(\C)CC/C=C(\C)CC/C=C(\C)CC/C=C(\C)CC/C=C(\C)CC/C=C(\C)CC/C=C(\C)CC/C=C(\C)CCC=C(C)C)=C(C)C1=O [UBIDECARENONE] | 0% |  | 10% | 10% |  |  |  |  |  |  | 49.6 mg |
| Cc1ccc(C2=CC(=O)C=CC2=O)cc1 | 5% |  | 16.7% | 38.3% |  |  |  |  |  |  | 43.2 mg |
| O=C1C(Cl)=C(Nc2ccc(Cl)cc2)C(=O)C(Cl)=C1Nc1ccc(Cl)cc1 | 10% |  | 62.5% | 86.3% |  | 22.7 mg |  |  |  |  |  |
| COC1=C(OC)C(=O)C(C/C=C(\C)CC/C=C(\C)CC/C=C(\C)CC/C=C(\C)CC/C=C(\C)CCC=C(C)C)=C(C)C1=O [Coenzyme Q6] | 1.7% |  | 6.7% | 18.3% |  |  |  |  |  |  | 97.3 mg |
| COc1cccc(NC2=C(Cl)C(=O)C(Nc3cccc(OC)c3)=C(Cl)C2=O)c1 | 0% |  | 1.3% | 33.8% |  | 34.9 mg |  |  |  |  |  |
| COC1=C(OC)C(=O)C(Cl)=C(Cl)C1=O |  |  |  |  |  |  | 8.8% | 30% | 19.3 mg | 2.5% |  |
| COc1ccccc1NC1=C(Cl)C(=O)C(Nc2ccccc2OC)=C(Cl)C1=O | 1.3% |  | 0% | 2.5% |  | 40.1 mg |  |  |  |  |  |
| COC1=C(OC)C(=O)C(C/C=C(\C)CC/C=C(\C)CC/C=C(\C)CC/C=C(\C)CC/C=C(\C)CC/C=C(\C)CC/C=C(\C)CC/C=C(\C)CCC=C(C)C)=C(C)C1=O [Coenzyme Q9] | 15% |  | 15% | 15% |  |  |  |  |  |  | 63.9 mg |
| O=C1C=CC(=O)C=C1 [BENZOQUINONE] |  |  |  |  |  |  |  |  |  |  | 80.7 mg |
| COC1=CC(=O)C=CC1=O | 13.3% |  | 21.7% | 31.7% |  |  |  |  |  |  | 6.5 mg |
| COC1=CC(=O)C(C)=CC1=O [Coprinin] | 18.3% |  | 56.7% | 93.3% |  |  |  |  |  |  | 4.2 mg |
| COC1=CC(=O)C=C(OC)C1=O [2,6-DIMETHOXYQUINONE] | 0% |  | 3.3% | 3.3% |  |  |  |  |  |  | 75.9 mg |
| CCCCCCCCCCCC1=C(O)C(=O)C=C(O)C1=O [EMBELIN] | 3.3% |  | 18.3% | 46.7% |  |  |  |  |  |  | 10.7 mg |
| COC1=C(OC)C(=O)C(CCCCCCCCCCO)=C(C)C1=O [IDEBENONE] | 0% | 37.9 mg | 0% | 38.3% |  |  |  |  |  |  |  |
| COc1ccc(NC2=C(Cl)C(=O)C(Nc3ccc(OC)cc3)=C(Cl)C2=O)cc1 | 1.3% |  | 3.8% | 57.5% |  | 39.8 mg |  |  |  |  |  |
| CC1=CC(=O)C(C(C)(C)C)=CC1=O | 5% |  | 21.7% | 26.7% |  |  |  |  |  |  | 68.3 mg |
